# Laboratory results published in PubChem BioAssay AID602152 (Broad Institute, 2011).
# Activity calls are given as the source filed them.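 Rule for the calls: active = efflux reduced below the neutral control level, like a known efflux blocker; inactive = efflux raised or left unchanged.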
# Assay: free cholesterol release via mSR-BI to HDL – ldlA[mSR-BI] cells, [3H]cholesterol, dry powder, mechanism study for SR-BI HDL uptake inhibitor project, dose response (AID 602152)
# Conditions: [3H]cholesterol efflux to HDL, LSC; at 25 µM (top of the series)
# Summary of the method: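 Assay system: ldlA[mSR-BI] cells, mouse SR-BI expressing; Reagent: HDL, 100 µg/mL; Times: 2-day label, 24 h equilibration, 1 h compound, 2 h efflux; Measured by: liquid scintillation counting of 3H in medium and cells.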
row,SMILES,"efflux, percent of neutral control"
1,COCC(=O)N1CCc2cc(-c3csc(NC(=O)c4cc(OC)cc(OC)c4)n3)ccc21,9.23% (active)
2,C[C@H](C(=O)NC1CCCC1)N(C(=O)Cn1nnc(-c2ccc3c(c2)OCO3)n1)C1CCCCC1,6.75% (active)
